The test system of series [1] is Leishmania donovani. As to the kind of experiment: Antileishmanial activity against Leishmania donovani infected in mouse peritoneal macrophages after 96 hrs. It is filed as functional, organism-based. The method in brief:
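L. donovani amastigotes from axenic culture grown at pH 5.4, 1.2 × 10⁵ per well added to macrophages; free amastigotes removed after 4 h and medium replaced. Compound dilutions added next day, 96 h incubation. Slides methanol-fixed 10 min, stained with 10% Giemsa; infected and non-infected macrophages counted, infection rates versus controls. Means of at least two independent assays in duplicate.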

Series [2] in a line: Therapeutic index, ratio of IC50 for rat L6 cells to IC50 for Trypanosoma cruzi.
Series [3] is described as follows: Therapeutic index, ratio of IC50 for rat L6 cells to IC50 for Trypanosoma cruzi C2C4. Type of series: cell-based. The note with it: read-out: Ratio IC50.
Series [4] deals with L6. As to the kind of experiment: Cytotoxicity against rat L6 cells after 4 days. Type of series: cell-based. The note with it: L6, 96 h. The method in brief:
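Non-infected L6 cells seeded at 2000 cells/well in RPMI 1640, 10% FBS, 2 mM L-glutamine, exposed to serial drug dilutions 4 d at 37 °C, 5% CO₂. […] after 2–4 h. IC50 from sigmoidal inhibition curve; means of at least two independent assays in duplicate.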

A short description of series [5]: Therapeutic index, ratio of IC50 for rat L6 cells to IC50 for Leishmania donovani. Type of series: cell-based. The note with it: read-out: Ratio IC50.
The test system of series [6] is Trypanosoma cruzi. Nature of the series: Antitrypanosomal activity against Trypanosoma cruzi Tulahuen C2C4 trypomastigotes infected in rat L6 cells after 4 days.
Series [7] deals with Leishmania donovani. As to the kind of experiment: Antileishmanial activity against Leishmania donovani amastigotes infected in mouse peritoneal macrophages after 96 hrs.
In series [8] the test system is Leishmania donovani. As to the kind of experiment: Antileishmanial activity against Leishmania donovani axenic amastigotes.

The structures appear in SMILES notation. In brackets after ≈: the same amount, converted by molar mass. Activity calls are given as the source filed them. The calls are words filed in the database; no cut-off is given here.

Turning to `COc1cc(OC)c(-c2ccc(O)c3ccccc23)c2c1CNC(C)(C)C2`, the IC50 (in general, the midpoint of a concentration-inhibition curve) in series [1] came out at 0.349 µg/mL (≈ 0.96 µM); in series [4], 8.4 µg/mL (≈ 23.1 µM); in series [6], 5.5 µg/mL (≈ 15.1 µM); in series [7] it was 5.2 µg/mL (≈ 14.3 µM). Further, the results for the selectivity ratio in series [2], in series [3] and in series [5] were 1.53, 1.62 and 24.1, respectively.
Turning to `COc1cc(OC)c(-c2ccc(O)cc2)c2c1CNC(C)(C)C2`, the IC50 was more than 5 µg/mL in series [1], 28.2 µg/mL (≈ 90 µM) in series [4], 45.2 µg/mL (≈ 144 µM) in series [6] and 12.8 µg/mL (≈ 40.7 µM) in series [7].
In the same order, the values of `COc1cc2c(c(OC)c1)C=NC(C)(C)C2` are more than 5 µg/mL, more than 90 µg/mL, 59.1 µg/mL (≈ 270 µM) and 18.3 µg/mL (≈ 83.5 µM).
As to `COc1ccc(I)c2c1CNC(C)(C)C2`, the IC50 is 0.341 µg/mL (≈ 1.08 µM) in series [1], 83.9 µg/mL (≈ 265 µM) in series [4] and 10 µg/mL (≈ 31.5 µM) in series [6]. For the same compound, in series [8], the result was inactive.
Take `COc1cc2c(c(OC)c1)CN(Cc1ccccc1)C(C)(C)C2`: the IC50 in series [1] is 1.4 µg/mL (≈ 4.48 µM); in series [4], more than 90 µg/mL; in series [6] it was 20.1 µg/mL (≈ 64.5 µM); in series [7], more than 10 µg/mL. Moreover, in series [5], the selectivity ratio is more than 64.5.
For `COc1cc(O)cc2c1CN(Cc1ccccc1)C(C)(C)C2`, the IC50 in series [1] was 0.521 µg/mL (≈ 1.75 µM); in series [4], 79.6 µg/mL (≈ 268 µM); in series [6] it was 22.7 µg/mL (≈ 76.3 µM); in series [7] it was 30 µg/mL (≈ 101 µM). The selectivity ratio in series [5] was determined as 153.
Turning to `COc1cc2c(c(OC)c1)CNC(C)(C)C2`, the IC50 was 3.46 µg/mL (≈ 15.6 µM) in series [1], more than 90 µg/mL in series [4], more than 90 µg/mL in series [6] and more than 30 µg/mL in series [7].
For `COc1ccc(I)c2c1CN(Cc1ccccc1)C(C)(C)C2`, the IC50 in series [1] was found to be 3.87 µg/mL (≈ 9.49 µM); in series [4] it was 30 µg/mL (≈ 73.7 µM); in series [6], 5.2 µg/mL (≈ 12.8 µM). In addition, the results for the selectivity ratio in series [2] and in series [5] were 5.77 and 7.8, respectively. Further, in series [8], the outcome was inactive.
For the compound `COc1cc(OC)c2c(c1Br)CC(C)(C)N(Cc1ccccc1)C2`, the IC50 is 0.424 µg/mL (≈ 1.09 µM) in series [1], 84.8 µg/mL (≈ 217 µM) in series [4], 5.8 µg/mL (≈ 14.9 µM) in series [6] and 4.2 µg/mL (≈ 10.8 µM) in series [7]. Moreover, the figures for the selectivity ratio in series [2], in series [3] and in series [5] were 14.6, 20.2 and 200, respectively.
For `COc1cc(OC)c2c(c1I)CC(C)(C)N(Cc1ccccc1)C2`, the IC50 in series [1] worked out at 1.02 µg/mL (≈ 2.34 µM); in series [4], 66 µg/mL (≈ 151 µM); in series [6], 3.7 µg/mL (≈ 8.46 µM); in series [7], 2.4 µg/mL (≈ 5.49 µM). In addition, the selectivity ratio in series [2] stood at 17.8; in series [3], 27.5; in series [5], 64.5.
As for `COc1cc(OC)c2c(c1Br)CC(C)(C)N=C2C`, the IC50 was 0.377 µg/mL (≈ 1.21 µM) in series [1], 57.5 µg/mL (≈ 184 µM) in series [4], 19.8 µg/mL (≈ 63.4 µM) in series [6] and 18.9 µg/mL (≈ 60.5 µM) in series [7]. Further, in series [5], the selectivity ratio worked out at 152.
Take `COc1cc(OC)c2c(c1Br)CC(C)(C)NC2`: the IC50 is 0.628 µg/mL (≈ 2.09 µM) in series [1], more than 90 µg/mL in series [4], 40.7 µg/mL (≈ 136 µM) in series [6] and more than 10 µg/mL in series [7].
Turning to `COc1ccc(-c2c(OC)cc(OC)c3c2CC(C)(C)N=C3C)cc1`, the IC50 in series [1] is more than 5 µg/mL; in series [4], 43.4 µg/mL (≈ 128 µM); in series [6], 3.6 µg/mL (≈ 10.6 µM); in series [7], more than 30 µg/mL. Further, the selectivity ratio in series [2] came to 12.1.
Turning to `COc1cc(OS(=O)(=O)C(F)(F)F)cc2c1CN(Cc1ccccc1)C(C)(C)C2`, the IC50 in series [1] was 4.67 µg/mL (≈ 10.9 µM); in series [4], more than 90 µg/mL; in series [6] it was 44.8 µg/mL (≈ 104 µM). Further, the result in series [8] was inactive. Moreover, the selectivity ratio in series [5] was more than 19.2.
For the compound `COc1cc(OC)c2c(c1I)CC(C)(C)NC2`, the IC50 in series [1] is 0.463 µg/mL (≈ 1.33 µM); in series [4] it was 33.2 µg/mL (≈ 95.6 µM); in series [6] it was 37.7 µg/mL (≈ 109 µM); in series [7], more than 10 µg/mL.
As to `COc1cc([C@@H]2c3cc4c(cc3[C@H](O)[C@H]3COC(=O)[C@H]23)OCO4)cc(OC)c1OC` [PODOFILOX], the IC50 in series [4] is 0.006 µg/mL (≈ 0.0145 µM).
Turning to `COc1cccc2c1CNC(C)(C)C2`, the IC50 in series [1] is more than 5 µg/mL; in series [4], more than 90 µg/mL; in series [6], 33 µg/mL (≈ 173 µM). Further, the outcome in series [8] was inactive.
With `O=C(Cn1ccnc1[N+](=O)[O-])NCc1ccccc1` [BENZNIDAZOLE], in series [2], the selectivity ratio is more than 360. Also, the IC50 in series [6] is 0.25 µg/mL (≈ 0.961 µM).
`CCN(CC)CCCC(C)Nc1ccnc2cc(Cl)ccc12` (centres undefined) [CHLOROQUINE]: in series [1], the IC50 was 0.23 µg/mL (≈ 0.719 µM). Besides, in series [5], the selectivity ratio turned out to be 1090.
Consider `COc1cc2c(c(OC)c1)C(C)=NC(C)(C)C2`, for which the IC50 is 4.06 µg/mL (≈ 17.4 µM) in series [1], more than 90 µg/mL in series [4], 44.8 µg/mL (≈ 192 µM) in series [6] and 18.2 µg/mL (≈ 78 µM) in series [7]. The selectivity ratio in series [5] is more than 22.2.
Consider `COc1ccc(-c2ccc(O)cc2CO)c2c1CNC(C)(C)C2`, for which the IC50 in series [1] was 3.55 µg/mL (≈ 11.3 µM); in series [4] it was more than 90 µg/mL; in series [6] it was more than 30 µg/mL; in series [7], more than 30 µg/mL.

(Values after ChEMBL document CHEMBL1149756, “Synthesis and antiprotozoal activities of simplified analogs of naphthylisoquinoline alkaloids” (Eur J Med Chem, 2008).)
